Measured values pooled from the literature.
Each line is one published result; the experiments were not run side by side.
Target: 3-phosphoinositide-dependent protein kinase 1 (PDPK1, Homo sapiens, UniProt O15530)
Sequence (O15530 1-556, as in one of the studies): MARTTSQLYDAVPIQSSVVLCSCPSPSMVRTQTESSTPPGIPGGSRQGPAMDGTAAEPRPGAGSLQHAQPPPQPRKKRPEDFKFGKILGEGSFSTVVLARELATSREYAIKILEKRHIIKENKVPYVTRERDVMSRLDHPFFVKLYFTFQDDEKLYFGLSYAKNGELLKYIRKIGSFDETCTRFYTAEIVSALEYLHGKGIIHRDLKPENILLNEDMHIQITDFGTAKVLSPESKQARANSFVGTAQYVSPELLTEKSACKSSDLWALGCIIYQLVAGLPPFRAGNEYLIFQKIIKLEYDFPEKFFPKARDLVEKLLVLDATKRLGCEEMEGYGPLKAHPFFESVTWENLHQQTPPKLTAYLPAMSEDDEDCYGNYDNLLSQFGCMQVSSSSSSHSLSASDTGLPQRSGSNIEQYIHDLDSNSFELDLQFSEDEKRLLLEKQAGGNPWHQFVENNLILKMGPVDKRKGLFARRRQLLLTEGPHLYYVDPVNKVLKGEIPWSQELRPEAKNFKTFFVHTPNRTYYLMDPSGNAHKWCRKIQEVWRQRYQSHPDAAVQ

SMILES | effect on | action | technique | tested at | measurement | value
CN1CCN(C(=O)c2ccc(NC(=O)Nc3ccc(N(C)c4ccnc(Nc5ccc(CS(C)(=O)=O)cc5)n4)cc3)cc2)CC1 | binding | – | – | 1 µM | remaining binding | 68%
C#Cc1cnc(Nc2ccnc(CO)c2)nc1Nc1ccccc1S(C)(=O)=NC#N (centres unmarked) | cell-free assay | – | – | 1 µM | remaining signal | 100%
Cc1cc(O)c(-c2ccc([C@@H](C)CN(C)C)cc2)c2c1[nH]c(=O)c1sccc12 | enzyme activity | inhibitor | – | 0.1 µM | inhibition | 4.15%
COc1ccc2oc(-c3ccc4nc(N)oc4c3)c/c(=N\c3ccccc3NC(=O)CCN)c2c1 | binding | – | – | 1 µM | remaining binding | 100%
C[C@H]1CC[C@H](n2c3cnccc3c3cnc(Nc4ccc5c(n4)CCN(C(=O)CO)C5)nc32)CC1 | cell-free assay | – | – | 1 µM | remaining signal | 100%
N#Cc1ccc(NC(=O)Nc2ccccc2)cc1 | cell-free assay | – | competition with immobilised ligand | 25 µM | remaining binding | 100%
C=CC(=O)N1CCC([C@@H]2CCNc3c(C(N)=O)c(-c4ccc(Oc5ccccc5)cc4)nn32)CC1 | enzyme activity | inhibitor | – | 1 µM | inhibition | 18%
CC(C)S(=O)(=O)c1ccc2nccc(Nc3ccc4sc(C5CCCC5)nc4c3)c2c1 | enzyme activity | inhibitor | – | 1 µM | activity vs control | 118%
C1=C/COCc2cc(ccc2OCCN2CCCC2)Nc2nccc(n2)-c2cccc(c2)COC/1 | binding | – | – | 0.1 µM | remaining binding | 100%
CO[C@@H]1[C@H](N(C)C(=O)c2ccccc2)C[C@H]2O[C@]1(C)n1c3ccccc3c3c4c(c5c6ccccc6n2c5c31)C(=O)NC4 | enzyme activity | inhibitor | – | 1 µM | inhibition | 73%
CCCCC(=O)Nc1ccc(-c2ccc3ncn(CCC)c(=O)c3c2)cn1 | binding | – | competition with immobilised ligand | 0.5 µM | remaining binding | 100%
